ChEMBL document CHEMBL1142087 (Antimicrob Agents Chemother, 2007)
Activity calls are given as the source filed them. The calls are words filed in the database; no cut-off is given here.

How the values were obtained:
[1] = system: Mus musculus; assay: Effect on survival of BALB/c mouse infected with influenza A virus (A/duck/Minnesota/1525/1981 (H5N1)) at 300 mg/kg/day, po qid for 5 days administered 84 hrs after infection relative to carboxymethyl cellulose; assay type: functional, organism-based
[2] = system: Mus musculus; assay: Effect on survival in BALB/c mouse infected with influenza A virus (A/duck/Minnesota/1525/1981 (H5N1)) at 300 mg/kg/day, po administered 48 hrs after infection relative to carboxymethyl cellulose; assay type: functional, organism-based
[3] = system: Mus musculus; assay: Lowering of arterial oxygen saturation decline in BALB/c mouse infected with influenza A virus (A/duck/Minnesota/1525/1981 (H5N1)) at 300 mg/kg/day, po qid for 5 days administered 60 hrs after infection measured on day 11 relative to carboxymethyl cellulose; assay type: functional
[4] = system: Mus musculus; assay: Lowering of Arterial oxygen saturation decline in BALB/c mouse infected with influenza A virus (A/duck/Minnesota/1525/1981 (H5N1)) at 3 mg/kg/day, po twice daily for 5 days administered 1 hr after infection measured on day 11 relative to carboxymethyl cellulose; assay type: functional
Summary of the method: (§1)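 Arterial oxygen saturation was measured by pulse oximeter, with the ear probe placed on the thigh and read after 30 s stabilization. Values were taken on day 11, 10 mice per group. Mice dead from infection were assigned 75%. Means were compared with CMC controls by t test.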

[5] = system: Mus musculus; assay: Effect on survival of BALB/c mouse infected with influenza A virus (A/duck/Minnesota/1525/1981 (H5N1)) at 3 mg/kg/day, po once daily for 5 days administered 1 hr after infection relative to carboxymethyl cellulose; assay type: functional, organism-based
[6] = system: Mus musculus; assay: Effect on survival of BALB/c mouse infected with influenza A virus (A/duck/Minnesota/1525/1981 (H5N1)) at 300 mg/kg/day, po twice daily for 5 days administered 1 hr after infection relative to carboxymethyl cellulose; assay type: functional, organism-based
[7] = system: Mus musculus; assay: Effect on survival in BALB/c mouse infected with influenza A virus (A/duck/Minnesota/1525/1981 (H5N1)) at 600 mg/kg/day, po administered 4 hrs after infection relative to carboxymethyl cellulose; assay type: functional, organism-based
[8] = system: Mus musculus; assay: Lowering of arterial oxygen saturation decline in BALB/c mouse infected with influenza A virus (A/duck/Minnesota/1525/1981 (H5N1)) at 300 mg/kg/day, po qid for 5 days administered 48 hrs after infection measured on day 11 relative to carboxymethyl cellulose; assay type: functional
[9] = system: Mus musculus; assay: Lowering of arterial oxygen saturation decline in BALB/c mouse infected with influenza A virus (A/duck/Minnesota/1525/1981 (H5N1)) at 300 mg/kg/day, po qid for 5 days administered 96 hrs after infection measured on day 11 relative to carboxymethyl cellulose; assay type: functional
[10] = system: Mus musculus; assay: Lowering of Arterial oxygen saturation decline in BALB/c mouse infected with influenza A virus (A/duck/Minnesota/1525/1981 (H5N1)) at 30 mg/kg/day, po twice daily for 5 days administered 1 hr after infection measured on day 11 relative to carboxymethyl cellulose; assay type: functional; summary of the method: as §1
[11] = system: Mus musculus; assay: Effect on survival in BALB/c mouse infected with influenza A virus (A/duck/Minnesota/1525/1981 (H5N1)) at 600 mg/kg/day, po administered 12 hrs after infection relative to carboxymethyl cellulose; assay type: functional, organism-based
[12] = system: Mus musculus; assay: Lowering of arterial oxygen saturation decline in BALB/c mouse infected with influenza A virus (A/duck/Minnesota/1525/1981 (H5N1)) at 30 mg/kg/day, po once daily for 5 days administered 1 hr after infection measured on day 11 relative to carboxymethyl cellulose; assay type: functional
[13] = system: Mus musculus; assay: Effect on survival of BALB/c mouse infected with influenza A virus (A/duck/Minnesota/1525/1981 (H5N1)) at 100 mg/kg/day, po once daily for 5 days administered 1 hr after infection relative to carboxymethyl cellulose; assay type: functional, organism-based
[14] = system: Mus musculus; assay: Lowering of arterial oxygen saturation decline in BALB/c mouse infected with influenza A virus (A/duck/Minnesota/1525/1981 (H5N1)) at 300 mg/kg/day, po qid for 5 days administered 36 hrs after infection measured on day 11 relative to carboxymethyl cellulose; assay type: functional
[15] = system: Mus musculus; assay: Lowering of arterial oxygen saturation decline in BALB/c mouse infected with influenza A virus (A/duck/Minnesota/1525/1981 (H5N1)) at 300 mg/kg/day, po qid for 5 days administered 72 hrs after infection measured on day 11 relative to carboxymethyl cellulose; assay type: functional
[16] = system: Influenza A virus; assay: Inhibition of influenza A virus (A/duck/Minnesota/1525/1981 (H5N1)) replication in MDCK cells by virus yield reduction assay; assay type: functional
[17] = system: Mus musculus; assay: Effect on survival in BALB/c mouse infected with influenza A virus (A/duck/Minnesota/1525/1981 (H5N1)) at 300 mg/kg/day, po administered 12 hrs after infection relative to carboxymethyl cellulose; assay type: functional, organism-based
[18] = system: Mus musculus; assay: Effect on survival of BALB/c mouse infected with influenza A virus (A/duck/Minnesota/1525/1981 (H5N1)) at 300 mg/kg/day, po once daily for 5 days administered 1 hr after infection relative to carboxymethyl cellulose; assay type: functional, organism-based
[19] = system: Influenza A virus; assay: Inhibition of Influenza A virus (A/gull/Pennsylvania/4175/83 (H5N1)) replication in MDCK cells by virus yield reduction assay; assay type: functional
[20] = system: Mus musculus; assay: Inhibition of increase in lung weight of BALB/c mouse infected with influenza A virus (A/duck/Minnesota/1525/1981 (H5N1)) at 300 mg/kg/day, po qid for 5 days administered 1 hr after infection measured on day 6 relative to carboxymethyl cellulose; assay type: functional
[21] = system: Mus musculus; assay: Lowering of Arterial oxygen saturation decline in BALB/c mouse infected with influenza A virus (A/duck/Minnesota/1525/1981 (H5N1)) at 100 mg/kg/day, po twice daily for 5 days administered 1 hr after infection measured on day 11 relative to carboxymethyl cellulose; assay type: functional; summary of the method: as §1
[22] = system: Mus musculus; assay: Effect on survival of BALB/c mouse infected with influenza A virus (A/duck/Minnesota/1525/1981 (H5N1)) at 300 mg/kg/day, po qid for 5 days administered 24 hrs after infection relative to carboxymethyl cellulose; assay type: functional, organism-based
[23] = system: Mus musculus; assay: Effect on survival in BALB/c mouse infected with influenza A virus (A/duck/Minnesota/1525/1981 (H5N1)) at 600 mg/kg/day, po administered 60 hrs after infection relative to carboxymethyl cellulose; assay type: functional, organism-based
[24] = system: Mus musculus; assay: Lowering of arterial oxygen saturation decline in BALB/c mouse infected with influenza A virus (A/duck/Minnesota/1525/1981 (H5N1)) at 3 mg/kg/day, po once daily for 5 days administered 1 hr after infection measured on day 11 relative to carboxymethyl cellulose; assay type: functional
[25] = system: Mus musculus; assay: Lowering of arterial oxygen saturation decline in BALB/c mouse infected with influenza A virus (A/duck/Minnesota/1525/1981 (H5N1)) at 300 mg/kg/day, po qid for 5 days administered 24 hrs after infection measured on day 11 relative to carboxymethyl cellulose; assay type: functional
[26] = system: Mus musculus; assay: Effect on survival of BALB/c mouse infected with influenza A virus (A/duck/Minnesota/1525/1981 (H5N1)) at 300 mg/kg/day, po qid for 5 days administered 1 hr after infection relative to carboxymethyl cellulose; assay type: functional, organism-based

## NC(=O)c1nc(F)cnc1O [FAVIPIRAVIR]
[1]
  Activity: Active
[2]
  Activity: Active
[3]
  Activity: 84.6%
[4]
  Activity: 75%
[5]
  Activity: inactive
[6]
  Activity: Active
[7]
  Activity: Active
[8]
  Activity: 87.1%
[9]
  Activity: 81.2%
[10]
  Activity: 79.8%
[11]
  Activity: Active
[12]
  Activity: 81.4%
[13]
  Activity: Active
[14]
  Activity: 84.6%
[15]
  Activity: 84.1%
[16]
  EC90: 2.6 µM
[17]
  Activity: Active
[18]
  Activity: Active
[19]
  EC90: 7.7 µM
[20]
  Activity: 146 mg
[21]
  Activity: 84.2%
[22]
  Activity: Active
[23]
  Activity: Active
[24]
  Activity: 75%
[25]
  Activity: 85.3%
[26]
  Activity: Active
